# Screening results from PubChem.
# A selection: hits, their analogues and other compounds. The true share with any hit is near 2.2%.
# IEC-6 cytotox = IEC-6 cytotoxicity, counter-screen for KLF5 inhibitors. 290,000 compounds, 0.78% hits. luminescence viability. inhibition, % at 5 µM;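 also: 0% = plate median of test compound wells and 100% = cytotoxic reference compound wells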
# Ba/F3 V617F tox = lowers viability of Ba/F3 cells expressing EpoR and JAK2V617F; ATP luminescence; inhibition, % at 5.6 µM; 220,000 compounds, 1.1% hits;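 active = inhibition above the campaign mean plus 3 SD over all tested compounds, cut at about 24% in these data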;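 also: cytokine-independent growth of Ba/F3 cells driven by EpoR plus mutant JAK2; 0% = DMSO-treated cells and 100% = JAK inhibitor I control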
# BaF3 parental = counter-screen for JAK2V617F inhibitors: parental Ba/F3 viability inhibitors. CellTiter-Glo ATP luminescence. 220,000 compounds, 1.1% hits. inhibition, % at 5.6 µM. AID 1486;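 active = inhibition above a per-campaign cutoff, the mean inhibition of all tested compounds plus 3 SD, cut at about 27% in these data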;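 also: 0% = DMSO wells and 100% = JAK Inhibitor I control wells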
# MT stabilizer = microtubule stabilizers in HeLa cells; 200,000 compounds, 0.83% hits; % tubulin-high responders, % at 10 µM; HeLa tubulin immunostaining HCS, 24 h; share of cells brighter than vehicle mean+2SD; AID 2205;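 active = plate Z-score above 3 for both tubulin-high and condensed-nucleus cell shares, with cell loss under 80%, at 10 µM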;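 also: anti alpha tubulin signal scored within the nucleus-defined area of each cell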
# bCat nuc transl = modulators of beta-catenin nuclear translocation. nuclear translocation activity, % at 5 µM. 190,000 compounds, 0.3% hits. HeLa beta-catenin nuclear translocation, immunofluorescence imaging. AID 1665;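 active = nuclear translocation activity above 50% at 5 µM, with a well cell count of 50 or more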;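 also: per-cell ratio of nuclear to cytoplasmic median beta-catenin stain intensity; plate controls were DMSO negative control for no effect and GSK-3 inhibitor IX positive control for full effect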
#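 assay system = human HeLa cells, endogenous beta-catenin | times = compound treatment 24 h, 37°C, 5% CO2 | detection = Anti-beta-catenin immunofluorescence on PFA-fixed, Triton-permeabilized cells, DAPI nuclei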
# APP 5UTR inh = APP translation inhibition; 190,000 compounds, 0.82% hits; SH-SY5Y APP 5'UTR-luciferase reporter, luminescence; inhibition, % at 2 µM;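 active = inhibition above a set limit, derived from the sample mean plus 3 SD, cut at about 45% in these data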
# BaF3 tox 2 = reduces parental Ba/F3 viability, JAK2V617F counter-screen. shares compounds with Ba/F3 V617F tox. CellTiter-Glo luminescence; cells kept alive by added IL-3. inhibition, % at 5.6 µM. 580 compounds, 31% hits. AID 1520;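 active = cell growth inhibition above the hit limit set in the earlier mutant JAK2 cell screen, cut at about 27% in these data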;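 also: plate controls were DMSO-treated cells for no effect and JAK Inhibitor I control wells for full effect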
# JAK2V617F confrm = confirmation: loss of viability in JAK2V617F-dependent Ba/F3 cells; shares compounds with Ba/F3 V617F tox; Ba/F3 EpoR-JAK2V617F viability, CellTiter-Glo luminescence; inhibition, % at 5.6 µM; 580 compounds, 66% hits;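 active = mean inhibition above the hit cutoff derived in the earlier primary screen, cut at about 25% in these data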;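 also: 0% = DMSO-treated cells and 100% = JAK inhibitor I control wells; higher means lower luminescence from reduced cell ATP and viability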
# IEC-6 tox confirm = IEC-6 cytotoxicity, confirmation assay; shares compounds with IEC-6 cytotox; IEC-6 rat intestinal epithelial viability, luminescence; inhibition, % at 5 µM; 1,900 compounds, 63% hits;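 also: 0% = vehicle and 100% = reference cytotoxic drug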
# Active calls of the source: *; . = not tested or not shown. Rule as the data show it, unless noted: active = inhibition above about 22%; inactive = the rest.
SMILES,IEC-6 cytotox,Ba/F3 V617F tox,BaF3 parental,MT stabilizer,bCat nuc transl,APP 5UTR inh,BaF3 tox 2,JAK2V617F confrm,others
COc1ccc(S(=O)(=O)c2ccc(OC)cc2)cc1,0,0,9,2,-1,-10,.,.,
Cc1cccc(Nc2nc(N)nc(CCl)n2)c1C,102*,100*,3,.,0,.,5,98*,IEC-6 tox confirm=1
COc1ccc(/C=C/C(=O)c2cc(F)ccc2OC(=O)c2ccc(OC)c(OC)c2)cc1OC,0,2,3,3,4,-4,.,.,
CCOc1ccc(NC(=S)NNC(=O)CC(C)O)cc1 (stereo not given),0,26*,1,3,0,5,-2,-5,
CCN(CC)CCNC(=O)c1cc2c(=O)n(CC)c3ccccc3c2s1,18,.,.,.,.,.,.,.,
Cc1nn2c(NCCN(C)C)c3c(nc2c1-c1ccccc1)CCCC3,25*,7,4,.,2,.,.,.,IEC-6 tox confirm=1
COc1ccc2c3c(cccc13)C(=O)N(O)C2=O,63*,30*,2,5,-2,10,-2,18,IEC-6 tox confirm=33*
Cn1cc(C(=O)N/N=C/c2ccc3c(c2)OCO3)c2ccccc21,53*,48*,19,.,0,.,13,23,IEC-6 tox confirm=48*
CC(C)(C)c1ccc(OCc2ccc(C(=O)N/N=C/c3ccc(O)c(O)c3)cc2)cc1,4,101*,3,4,-2,16,81*,99*,
Cc1nn(-c2ccccc2)c(C)c1/C=N/NC(=O)c1cc(-c2ccccc2)n[nH]1,77*,71*,78*,14*,80*,95*,.,.,IEC-6 tox confirm=58*
OC1(c2cccs2)CN(c2ccccc2)C2=[N+]1CCCC2 (stereo not given),-1,0,8,6,-1,-8,.,.,
CCc1ccc(NC(=O)NCc2cccnc2)cc1,5,.,.,.,.,.,.,.,
O=C1C=CC(=O)N1CCCCCCN1C(=O)C=CC1=O,24*,72*,-1,5,-1,95*,96*,80*,IEC-6 tox confirm=2
CCOc1ncccc1C(=O)N1CCN(c2cc(Cl)ccc2C)CC1,82*,65*,68*,11,84*,91*,.,.,IEC-6 tox confirm=61*
O=C(NCc1n[nH]c(=S)n1-c1cccc(C(F)(F)F)c1)c1ccco1,4,.,.,.,.,.,.,.,
Cc1ccc(CNC(=O)C2CCN(C(=O)Nc3ccc(C)cc3)CC2)cc1,-3,.,.,.,.,.,.,.,
CCCc1nnc(NC(=O)CCC(=O)N2CCC(C)CC2)s1,-4,.,.,.,.,.,.,.,
C#CCSc1nccc(-c2nn(-c3ccc(C)cc3)ccc2=O)n1,5,-1,4,3,-1,.,.,.,
CCOC(=O)N1CCN(C(=O)c2ccccc2CCc2ccccc2)CC1,1,-4,-3,3,.,1,.,.,
O=C(NCc1ccc2c(c1)OCO2)c1nc(S(=O)(=O)Cc2ccccc2)ncc1Cl,24*,.,.,.,.,.,.,.,IEC-6 tox confirm=15
Cc1ccc(/C=C2/NC(=O)N(Cc3ccccc3)C2=O)s1,4,-4,0,2,2,-8,.,.,
CC1CCCCN1CCNC(=O)c1ccc2c(=O)n(Cc3ccc(Cl)cc3)c(=S)[nH]c2c1 (stereo not given),4,.,.,.,.,.,.,.,
CSc1nnc2c3ccccc3n(Cc3ccccc3)c2n1,-5,7,4,4,.,11,.,.,
Fc1ccccc1C1CC(c2ccco2)=Nc2ccccc2S1 (stereo not given),4,2,0,.,0,.,.,.,
CCOc1ccc(C(C(=O)NC2CCCC2)N(C(=O)c2snc(C(N)=O)c2N)c2cccc(O)c2)cc1 (stereo not given),-1,.,.,.,.,.,.,.,
SMILES,IEC-6 cytotox,Ba/F3 V617F tox,BaF3 parental,MT stabilizer,bCat nuc transl,APP 5UTR inh,BaF3 tox 2,JAK2V617F confrm,others
Cc1ccc2c(CN(C)Cc3ccccc3)cc(=O)oc2c1C,55*,.,.,.,.,.,.,.,IEC-6 tox confirm=33*
N#CC1=C(N)Oc2cc3ccccc3cc2C1c1cccnc1 (stereo not given),47*,30*,25,56*,-1,7,31*,48*,IEC-6 tox confirm=44*
NS(=O)(=O)c1ccc(Sc2nc3ccccc3s2)c([N+](=O)[O-])c1,4,65*,21,.,2,.,36*,93*,
O=C(CCC1CCCC1)Nc1ccc(C(=O)NCc2cccnc2)cc1,85*,31*,20,5,0,29,30*,100*,IEC-6 tox confirm=46*
CC1=NNC(=O)C1CCC(=O)N/N=C/c1ccccc1 (stereo not given),-2,-4,1,.,1,.,.,.,
O=C(O)CSc1cc(NS(=O)(=O)c2cccc([N+](=O)[O-])c2)c2ccccc2c1O,16,4,0,.,-2,.,.,.,
COc1ccc(Cl)cc1S(=O)(=O)N1CCC(C(=O)NC2CCCC2)CC1,4,.,.,.,.,.,.,.,
C/C(N)=C(/C#N)C(=O)CSc1nc(-c2ccccc2)c(-c2ccccc2)o1,5,.,.,.,.,.,.,.,
Cc1ccccc1C(=O)Nc1ccc(Cl)cn1,-2,-4,2,1,-2,-68,.,.,
Cc1[nH]c2ccccc2c(=O)c1C(=O)/C=C/c1ccccc1,12,59*,-5,.,3,.,20,96*,
CC1CN(Cc2cc(=O)[nH]c(C3CC3)n2)CC(C)O1 (stereo not given),9,40*,4,2,0,1,-6,-5,
CCCC(=O)N(C1CC(C)C(C#N)(C#N)C1(C#N)C#N)N(C)C (stereo not given),9,46*,-2,.,-1,.,-1,62*,
N#C/C(=C\c1ccc(O)c(O)c1)S(=O)(=O)c1ccccc1,-2,24*,4,4,1,23,-5,10,
O=C1NC(=O)c2cc(Oc3ccc([N+](=O)[O-])cc3)ccc21,0,.,.,.,.,.,.,.,
CCOc1cc(CNCC(C)C)c(Cl)cc1OCC(=O)Nc1ccccc1,-2,0,6,3,-4,1,.,.,
O=C1/C(=C/c2ccc(O)c(O)c2)SC(=S)N1Nc1ccccc1,-1,38*,-6,8,1,-35,-2,67*,
O=[N+]([O-])c1ccc(Sc2nnnn2-c2ccccc2)nc1,38*,69*,3,5,-2,94*,29*,100*,IEC-6 tox confirm=44*
Nc1sc(-c2ccccc2)cc1-c1n[nH]c(=S)n1C1CCCCC1,54*,89*,57*,.,1,.,.,.,IEC-6 tox confirm=48*
CC1CC(C)CN(C(=O)CCNC(=O)c2ccccc2Cl)C1 (stereo not given),4,.,.,.,.,.,.,.,
O=C1Cc2cc(S(=O)(=O)N3CCN(c4cccc(Cl)c4)CC3)ccc2N1,0,.,.,.,.,.,.,.,
